ChEMBL document CHEMBL3797175, “Discovery of 6-(difluoro(6-(4-fluorophenyl)-[1,2,4]triazolo[4,3-b][1,2,4]triazin-3-yl)methyl)quinoline as a highly potent and selective c-Met inhibitor” (Eur J Med Chem, 2016)
Active and inactive are the calls of the source.

Legend:
[1] = Cmax in Sprague-Dawley rat at 10 mg/kg, po administered as single dose; format: ADME, organism-based; design: dose 10 mg/kg, route oral; conditions: in vivo
Summary of the method: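 Male Sprague Dawley rats (n=3), single dose. iv 2 mg/kg in 1% DMA/9% Cremophor/90% saline. po 10 mg/kg in 0.5% CMC-Na. Where iv was 10 mg/kg: 10% DMSO/10% Tween 80/80% (40% PEG40); po in that case in 10% DMSO/5% Tween 80/85% saline.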

[2] = biological target: Epidermal growth factor receptor (Homo sapiens) (UniProt P00533); assay: Inhibition of recombinant EGFR (unknown origin) using poly (Glu, Tyr) 4:1 as substrate at 1000 nM incubated for 60 mins by ELISA relative to control
Epidermal growth factor receptor (Homo sapiens), sequence (P00533 whole entry): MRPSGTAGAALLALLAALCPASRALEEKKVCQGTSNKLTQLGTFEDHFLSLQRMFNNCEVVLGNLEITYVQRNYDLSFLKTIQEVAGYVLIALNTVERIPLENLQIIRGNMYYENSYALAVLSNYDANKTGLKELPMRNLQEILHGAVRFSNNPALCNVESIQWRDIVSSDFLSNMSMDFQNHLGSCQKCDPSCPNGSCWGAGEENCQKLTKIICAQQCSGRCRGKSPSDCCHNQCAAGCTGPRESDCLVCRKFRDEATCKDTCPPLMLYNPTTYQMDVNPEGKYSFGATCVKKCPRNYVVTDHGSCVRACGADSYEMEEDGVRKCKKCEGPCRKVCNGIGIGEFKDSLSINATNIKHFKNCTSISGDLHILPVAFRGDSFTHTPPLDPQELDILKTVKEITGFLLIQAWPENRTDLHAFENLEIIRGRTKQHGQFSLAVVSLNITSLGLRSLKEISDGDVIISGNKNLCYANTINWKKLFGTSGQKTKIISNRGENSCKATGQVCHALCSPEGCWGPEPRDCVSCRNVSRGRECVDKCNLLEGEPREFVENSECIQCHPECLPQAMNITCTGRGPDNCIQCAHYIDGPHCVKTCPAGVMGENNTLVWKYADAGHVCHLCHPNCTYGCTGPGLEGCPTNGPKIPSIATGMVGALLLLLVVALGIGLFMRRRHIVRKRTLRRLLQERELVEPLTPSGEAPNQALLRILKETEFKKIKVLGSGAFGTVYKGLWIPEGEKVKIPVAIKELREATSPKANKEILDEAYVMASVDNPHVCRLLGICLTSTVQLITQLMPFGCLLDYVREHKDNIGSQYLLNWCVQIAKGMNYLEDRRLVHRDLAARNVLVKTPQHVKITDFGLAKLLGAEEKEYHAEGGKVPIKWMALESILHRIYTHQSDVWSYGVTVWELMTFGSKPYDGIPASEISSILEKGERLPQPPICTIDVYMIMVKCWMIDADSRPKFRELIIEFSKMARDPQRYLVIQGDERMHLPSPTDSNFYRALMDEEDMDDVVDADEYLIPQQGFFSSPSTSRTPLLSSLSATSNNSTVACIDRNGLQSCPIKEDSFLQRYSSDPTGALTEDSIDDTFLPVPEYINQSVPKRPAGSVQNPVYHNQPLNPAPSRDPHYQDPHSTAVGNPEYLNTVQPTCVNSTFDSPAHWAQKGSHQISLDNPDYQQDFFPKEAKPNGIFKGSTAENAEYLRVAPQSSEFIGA
Summary of the method: (§1)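 Recombinant tyrosine kinases assayed on wells precoated with poly(Glu,Tyr)4:1 (20 µg/mL). ATP 10 µmol/L in HEPES pH 7.4 buffer with MgCl2, MnCl2, Na3VO4 and DTT; compound in 1% DMSO, 1% DMSO as control. Reaction 60 min at 37 °C. Phosphotyrosine detected with PY99 and HRP anti-mouse, o-phenylenediamine, A490. Inhibition % relative to control; two experiments.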

[3] = Selectivity ratio of IC50 for human SNU16 cells to IC50 for human MKN45 cells; format: ADME, cell-based; conditions: snu-16
[4] = Selectivity ratio of IC50 for human SNU1 cells to IC50 for human EBC1 cells; format: ADME, cell-based
[5] = Selectivity ratio of IC50 for human SNU1 cells to IC50 for mouse BAF3 cells expressing TPR-MET; format: ADME, cell-based
[6] = biological target: Proto-oncogene tyrosine-protein kinase Src (Homo sapiens) (UniProt P12931); assay: Inhibition of recombinant c-Src (unknown origin) using poly (Glu, Tyr) 4:1 as substrate at 1000 nM incubated for 60 mins by ELISA relative to control; summary of the method: as §1
Proto-oncogene tyrosine-protein kinase Src (Homo sapiens), sequence (P12931 2-536 limits assumed): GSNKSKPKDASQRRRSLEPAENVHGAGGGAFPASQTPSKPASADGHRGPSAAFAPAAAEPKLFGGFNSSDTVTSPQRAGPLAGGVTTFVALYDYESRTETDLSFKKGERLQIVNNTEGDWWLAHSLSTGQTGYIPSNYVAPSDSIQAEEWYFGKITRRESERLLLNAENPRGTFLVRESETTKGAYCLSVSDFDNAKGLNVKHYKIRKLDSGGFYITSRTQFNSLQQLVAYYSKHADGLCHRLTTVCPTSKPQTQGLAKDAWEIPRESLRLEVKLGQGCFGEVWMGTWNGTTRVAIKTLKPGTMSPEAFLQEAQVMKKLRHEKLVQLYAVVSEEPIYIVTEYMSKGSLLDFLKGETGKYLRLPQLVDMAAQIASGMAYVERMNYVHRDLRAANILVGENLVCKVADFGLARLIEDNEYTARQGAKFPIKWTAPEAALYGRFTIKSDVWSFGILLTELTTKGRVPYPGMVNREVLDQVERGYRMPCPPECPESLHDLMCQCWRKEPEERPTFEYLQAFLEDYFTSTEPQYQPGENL

[7] = biological target: Tyrosine-protein kinase ABL1 (Homo sapiens) (UniProt P00519); assay: Inhibition of recombinant ABL (unknown origin) using poly (Glu, Tyr) 4:1 as substrate at 1000 nM incubated for 60 mins by ELISA relative to control; summary of the method: as §1
Tyrosine-protein kinase ABL1 (Homo sapiens), sequence (P00519 whole entry): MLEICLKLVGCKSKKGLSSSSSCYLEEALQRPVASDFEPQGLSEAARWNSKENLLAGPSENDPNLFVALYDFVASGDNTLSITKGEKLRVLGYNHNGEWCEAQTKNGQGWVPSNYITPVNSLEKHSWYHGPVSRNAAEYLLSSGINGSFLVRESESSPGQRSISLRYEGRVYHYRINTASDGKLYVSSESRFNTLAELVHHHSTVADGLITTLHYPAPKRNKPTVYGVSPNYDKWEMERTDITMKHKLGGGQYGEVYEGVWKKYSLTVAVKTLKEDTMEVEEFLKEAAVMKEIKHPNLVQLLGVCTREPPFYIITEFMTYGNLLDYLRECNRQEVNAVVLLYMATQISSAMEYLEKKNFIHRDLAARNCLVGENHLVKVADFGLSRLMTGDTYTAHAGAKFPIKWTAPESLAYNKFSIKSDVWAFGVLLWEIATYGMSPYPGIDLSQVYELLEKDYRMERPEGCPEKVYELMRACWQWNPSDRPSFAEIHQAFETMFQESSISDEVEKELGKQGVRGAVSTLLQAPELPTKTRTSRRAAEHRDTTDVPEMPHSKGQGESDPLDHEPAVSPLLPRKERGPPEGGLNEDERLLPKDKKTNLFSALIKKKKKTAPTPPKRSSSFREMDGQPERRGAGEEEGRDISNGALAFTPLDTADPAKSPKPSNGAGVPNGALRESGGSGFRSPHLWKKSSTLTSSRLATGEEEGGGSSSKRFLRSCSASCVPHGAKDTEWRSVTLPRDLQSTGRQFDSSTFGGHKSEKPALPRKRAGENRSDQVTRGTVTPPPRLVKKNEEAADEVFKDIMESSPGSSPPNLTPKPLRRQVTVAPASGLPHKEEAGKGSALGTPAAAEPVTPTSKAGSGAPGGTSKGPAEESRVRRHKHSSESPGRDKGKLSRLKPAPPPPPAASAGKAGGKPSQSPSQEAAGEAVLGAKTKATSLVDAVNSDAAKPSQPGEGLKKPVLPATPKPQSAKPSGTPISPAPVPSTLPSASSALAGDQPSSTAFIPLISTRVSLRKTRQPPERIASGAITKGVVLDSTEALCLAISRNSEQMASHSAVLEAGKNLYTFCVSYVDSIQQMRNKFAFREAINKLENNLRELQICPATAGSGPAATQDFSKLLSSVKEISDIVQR

[8] = biological target: Hepatocyte growth factor receptor (Homo sapiens, UniProt P08581); assay: Inhibition of c-Met in human MKN45 cells assessed as reduction in ERK phosphorylation at Threonine 202 at 10 nM after 1 hr by Western blot analysis; format: cell-based; conditions: MKN-45
Hepatocyte growth factor receptor, sequence (P08581 whole entry): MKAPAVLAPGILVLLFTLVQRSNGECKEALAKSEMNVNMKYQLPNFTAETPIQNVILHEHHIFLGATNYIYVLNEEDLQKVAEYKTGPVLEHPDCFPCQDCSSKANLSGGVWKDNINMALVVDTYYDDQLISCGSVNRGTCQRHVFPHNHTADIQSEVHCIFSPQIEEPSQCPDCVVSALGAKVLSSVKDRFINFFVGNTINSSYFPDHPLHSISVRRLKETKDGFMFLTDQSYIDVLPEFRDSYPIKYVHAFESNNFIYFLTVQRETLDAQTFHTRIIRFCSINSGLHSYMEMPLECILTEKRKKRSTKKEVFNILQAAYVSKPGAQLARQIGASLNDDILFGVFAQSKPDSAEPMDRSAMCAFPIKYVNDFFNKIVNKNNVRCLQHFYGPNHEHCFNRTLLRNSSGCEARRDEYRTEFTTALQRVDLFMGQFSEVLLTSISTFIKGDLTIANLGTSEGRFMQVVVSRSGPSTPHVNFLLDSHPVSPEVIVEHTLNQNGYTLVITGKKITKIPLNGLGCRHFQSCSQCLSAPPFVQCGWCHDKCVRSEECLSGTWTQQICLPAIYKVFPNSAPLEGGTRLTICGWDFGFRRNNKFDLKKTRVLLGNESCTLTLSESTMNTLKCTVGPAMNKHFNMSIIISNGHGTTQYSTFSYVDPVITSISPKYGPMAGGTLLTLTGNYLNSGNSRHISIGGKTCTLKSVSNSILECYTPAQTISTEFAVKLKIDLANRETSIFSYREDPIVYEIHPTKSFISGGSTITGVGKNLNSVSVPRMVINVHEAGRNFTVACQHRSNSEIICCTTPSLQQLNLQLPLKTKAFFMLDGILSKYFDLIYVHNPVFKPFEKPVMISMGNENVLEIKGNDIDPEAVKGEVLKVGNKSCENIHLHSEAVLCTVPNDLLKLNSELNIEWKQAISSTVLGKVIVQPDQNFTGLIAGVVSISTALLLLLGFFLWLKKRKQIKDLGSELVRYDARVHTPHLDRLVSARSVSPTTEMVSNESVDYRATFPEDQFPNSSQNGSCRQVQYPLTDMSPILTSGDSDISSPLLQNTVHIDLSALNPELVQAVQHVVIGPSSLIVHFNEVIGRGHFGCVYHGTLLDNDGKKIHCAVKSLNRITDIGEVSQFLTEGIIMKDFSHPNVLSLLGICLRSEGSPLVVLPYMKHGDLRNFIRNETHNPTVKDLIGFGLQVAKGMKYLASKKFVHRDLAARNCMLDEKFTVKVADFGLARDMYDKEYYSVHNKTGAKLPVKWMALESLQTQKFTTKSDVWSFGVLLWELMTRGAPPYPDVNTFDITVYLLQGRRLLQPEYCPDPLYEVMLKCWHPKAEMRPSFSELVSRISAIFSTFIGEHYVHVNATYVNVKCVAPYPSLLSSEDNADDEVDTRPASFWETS
Summary of the method: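 EBC-1 or MKN45 cells treated with compound 1 h at 37 °C without HGF, then lysed in 1× SDS sample buffer. Lysates run on 10% SDS-PAGE and transferred to nitrocellulose. Probed with antibodies to c-Met, phospho-c-Met, phospho-ERK1/2, phospho-AKT, AKT and GAPDH, then HRP secondary. ECL detection.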

[9] = test system: 786-0; assay: Antiproliferative activity against human 786-0 cells after 72 hrs by SRB or MTT assay; format: functional, cell-based; conditions: 786-0, 72 h
Summary of the method: (§2)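 Cells seeded, exposed next day to a range of concentrations for 72 h. Growth read by sulforhodamine B or MTT. IC50 from four-parameter concentration-response fit. Each concentration tested at least in triplicate, with at least 2 experiments.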

[10] = Antiproliferative activity against human Bel7404 cells after 72 hrs by SRB or MTT assay; format: functional, cell-based; conditions: BEL-7404, 72 h; summary of the method: as §2
[11] = test system: NCI-H1299; assay: Antiproliferative activity against human NCI-H1299 cells after 72 hrs by SRB or MTT assay; format: functional, cell-based; conditions: NCI-H1299, 72 h; summary of the method: as §2
[12] = Antiproliferative activity against human MGC803 cells after 72 hrs by SRB or MTT assay; format: functional, cell-based; conditions: MGC-803, 72 h; summary of the method: as §2
[13] = Antiproliferative activity against human SNU16 cells after 72 hrs by SRB or MTT assay; format: functional, cell-based; conditions: SNU-16, 72 h; summary of the method: as §2
[14] = test system: EBC-1; assay: Antitumor activity against human EBC1 cells xenografted in po dosed athymic nude mouse assessed as tumor growth inhibition administered bid for 21 days measured twice a week during compound dosing; format: functional, organism-based
Summary of the method: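 Nude mice bearing s.c. tumours. Cells were first grown s.c. to 700–800 mm³, then 1.5 mm³ fragments were transplanted s.c. into the right flank. Mice were randomised at 100–200 mm³ (n=6 treated, n=12 vehicle) and dosed orally twice daily for 21 days. Caliper measurement twice weekly; TV = length×width²/2. TGI taken on the final day versus vehicle; Student's t test.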

[15] = Selectivity ratio of IC50 for human PANC1 cells to IC50 for human EBC1 cells; format: ADME, cell-based; conditions: panc-1
Summary of the method: (§3)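 Each cell line was seeded in 96-well plates, then exposed the next day to a range of compound concentrations for 72 h. Growth was read by SRB or MTT assay, and IC50 was fitted by a four-parameter concentration-response curve. Each concentration was run at least in triplicate, in at least 2 experiments. BaF3/TPR-Met are murine pre-B BaF3 cells transfected with TPR-MET cDNA and selected in puromycin.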

[16] = Selectivity ratio of IC50 for human PANC1 cells to IC50 for mouse BAF3 cells expressing TPR-MET; format: ADME, cell-based; summary of the method: as §3
[17] = Selectivity ratio of IC50 for human SMMC7721 cells to IC50 for human MKN45 cells; format: ADME, cell-based; conditions: smmc-7721; summary of the method: as §3
[18] = Selectivity ratio of IC50 for human SMMC7721 cells to IC50 for mouse BAF3 cells expressing TPR-MET; format: ADME, cell-based
[19] = Selectivity ratio of IC50 for human NCI-HCC827 cells to IC50 for mouse BAF3 cells expressing TPR-MET; format: ADME, cell-based; summary of the method: as §3
[20] = Selectivity ratio of IC50 for human NCI-H358 cells to IC50 for human MKN45 cells; format: ADME, cell-based
Summary of the method: (§4)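 Both IC50s in each ratio come from one proliferation assay. Cells were seeded and exposed the next day to a range of concentrations for 72 h, then read by SRB or MTT. IC50s were fitted by four-parameter concentration–response, with each concentration at least in triplicate and at least 2 experiments. BaF3/TPR-Met is murine pre-B BaF3 transfected with TPR-MET and puromycin-selected.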

[21] = Selectivity ratio of IC50 for human NCI-H596 cells to IC50 for human EBC1 cells; format: ADME, cell-based; summary of the method: as §4
[22] = Selectivity ratio of IC50 for human NCI-H596 cells to IC50 for human MKN45 cells; format: ADME, cell-based; conditions: mkn-45; summary of the method: as §4
[23] = Selectivity ratio of IC50 for human NCI-H226 cells to IC50 for human MKN45 cells; format: ADME, cell-based; summary of the method: as §4
[24] = Selectivity ratio of IC50 for human NCI-H661 cells to IC50 for human MKN45 cells; format: ADME, cell-based; conditions: mkn-45; summary of the method: as §4
[25] = Selectivity ratio of IC50 for human MDA-MB-231 cells to IC50 for human MKN45 cells; format: ADME, cell-based; conditions: mkn-45; summary of the method: as §4
[26] = Selectivity ratio of IC50 for human MGC803 cells to IC50 for mouse BAF3 cells expressing TPR-MET; format: ADME, cell-based; summary of the method: as §4
[27] = Selectivity ratio of IC50 for human SPCA1 cells to IC50 for human EBC1 cells; format: ADME, cell-based; conditions: SPCA1 cells versus EBC1 cells

Fc1ccc(-c2cnc3nnc(C(F)(F)c4ccc5ncccc5c4)n3n2)cc1
869 ng/mL: Cmax [1]
33.2%: inhibition [2]
> 10000: Ratio IC50 [23] | Ratio IC50 [24] | Ratio IC50 [25] | Ratio IC50 [26] | selectivity ratio [27]
active: inhibition [8] | TGI [14] Dose-dependent effect
14.9%: inhibition [7]
13.7%: inhibition [6]
> 10 µM: IC50 [9] | IC50 [10] | IC50 [11] | IC50 [12] | IC50 [13]
10000: Ratio IC50 [3] | Ratio IC50 [4] | Ratio IC50 [5] | Ratio IC50 [15] | Ratio IC50 [16] | Ratio IC50 [17] | Ratio IC50 [18] | Ratio IC50 [19] | Ratio IC50 [20] | Ratio IC50 [21] | Ratio IC50 [22]
